PLCb3 inh – human PLC-beta3 inhibitors, primary screen, biochemical, fluorescence | 1-phosphatidylinositol 4,5-bisphosphate phosphodiesterase beta-3 (Homo sapiens), Q01970 | Purified PLC-beta3, fluorogenic substrate | inhibition, % at 12.2 µM | 370,000 tested, 0.18% active;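 note: 0% = median of compound wells on plate and 100% = full blocker control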
HGIII-sPLA2 inh – human group III sPLA2 inhibitors, primary screen, biochemical, QFRET, BODIPY PC-A2 liposome substrate; Group 3 secretory phospholipase A2 (Homo sapiens), Q9NZ20; QFRET BODIPY PC-A2 liposome hydrolysis, fluorescence; inhibition, % at 12.2 µM; 370,000 tested, 0.56% active; AID 743126, 2013;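 active = inhibition above mean plus 3 SD of compounds lying within the high and low control bounds, cut at about 19% in these data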;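 note: 0% = median of test compound wells and 100% = no enzyme DMSO wells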
Arrestin-AP2 inh – inhibitors of beta-arrestin/AP2 binding, primary screen, biochemical, GPCR trafficking, flow cytometry; beta-arrestin 1 C-terminal peptide binding to AP2 beta2-adaptin appendage (human); FITC-arrestin peptide / GST-AP2 beads; AP2 beta2 appendage carries R879A mutation; inhibition, % at 10 µM; 340,000 tested, 0.31% active;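 active = inhibition above a set limit, near 3 SD of compounds lacking own fluorescence, cut at about 54% in these data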;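 note: plate controls were DMSO wells for no effect and 5 µM unlabelled arrestin peptide for full effect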
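Material – AP2 appendage R879A on GSH beads · Buffer or medium – PBS with 0.05% Tween 20 and 0.1% BSA · Probe or stimulus – fluorescein-tagged arrestin peptide at 50 nM final · Incubation – compound with beads 12 min RT, then probe 1 h RT · Detection – high-throughput flow cytometry of beads, ex 488, em 535 nm · Evaluation – percent response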
proCasp3 act – activators of human procaspase-3 D3A mutant, primary screen, biochemical, absorbance, PC-3 D3A mutant, single concentration; Caspase-3 (Homo sapiens), P42574; recombinant procaspase-3 D3A, Ac-DEVD-pNA absorbance 405 nm; activation, % at 8.5 µM; 330,000 tested, 0.11% active; AID 463141, 2010;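 active = activation above the mean of all tested compounds plus 3 SD, cut at about 21% in these data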;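 note: 0% = DMSO alone and 100% = DMSO wells spiked with extra 5 µM PC-3 D3A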
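Compound: 8.5 µM single point, 0.8% DMSO / Material: Autoprocessing-dead procaspase-3 D3A mutant enzyme / Timing: 1 h preincubation plus 2 h reaction at 25 °C / Medium: Zinc-free HEPES/NaCl buffer with 0.01% Triton X-100 at pH 7.4 / Technique: 405 nm absorbance of p-nitroaniline, reads at 0 and 120 min / Repeats: one well per compound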
PLC-gamma1 inh – PLC-gamma1 enzyme inhibitors, primary screen, biochemical, fluorescence, purified enzyme | fluorogenic substrate | inhibition, % at 12.2 µM | 370,000 tested, 0.84% active | AID 720700, 2013; in the data active = inhibition above about 9.5%
procasp7 counter – procaspase-7 activators, primary screen, counter-screen for procaspase-3 activator project, biochemical, absorbance, HTS, human. activation, % at 8.5 µM. 330,000 tested, 0.093% active. recombinant procaspase-7, Ac-DEVD-pNA absorbance 405 nm; D23A/D198A/D206A triple mutant, cannot self-cleave; scale: DMSO 0, 5 µM enzyme 100. AID 463210, 2010. Caspase-7 (Homo sapiens), P55210;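 active = percent activation above the screen-wide mean plus 3 SD, cut at about 25% in these data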
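System: Procaspase-7 triple mutant (PC-7 D3A); measure: % activation from two-timepoint absorbance difference, scaled to controls; times: 1 h compound preincubation, 2 h substrate cleavage, 25 °C; also added: Ac-DEVD-pNA substrate, 400 µM as added; measured by: Epi-absorbance of released pNA at 405 nm, two timepoints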
PLCgamma1 ctr – PLC-gamma1 enzyme inhibitors, counter-screen for PLC-beta3 inhibitor project, biochemical, fluorescence | inhibition, % at 12.3 µM | 3,300 tested, 3.1% active | shares compounds with PLC-gamma1 inh | AID 743258, 2014 | purified PLC-gamma1, fluorogenic substrate; in the data active = inhibition above about 9.5%
PLCb3 confirm – PLC-beta3 inhibitor confirmation, biochemical, fluorescence, purified enzyme; 3,300 tested, 1% active; fluorogenic substrate fluorescence; inhibition, % at 12.3 µM; AID 743261, 2014; shares compounds with PLC-gamma1 inh
Numbers without * were called inactive; . = no result given. Only some compounds are listed: those with a hit (about 1.9% of all), similar ones and a draw of the others. Cut-off read from the data, not from the text of the source, unless noted: active = inhibition above about 11%; inactive = the rest.

SMILES	PLCb3 inh	HGIII-sPLA2 inh	Arrestin-AP2 inh	proCasp3 act	PLC-gamma1 inh	procasp7 counter	PLCgamma1 ctr	PLCb3 confirm
c1ccc2[nH]c3cc4ncnc4cc3nc2c1	-267	-29	5	0	-253	-19	.	.
Cc1cc(S(=O)(=O)Nc2ccc(C(=O)N3CCN(C(=O)c4ccco4)CC3)cc2)ccc1F	4	-8	5	-3	11*	3	5	4
CC(NS(=O)(=O)c1ccc2c(c1)C(=O)c1cc(S(=O)(=O)NC(C)C(=O)O)ccc1-2)C(=O)O (stereo not drawn)	-2	4	-9	4	15*	12	-8	-4
COc1ccccc1NC(=O)c1c([N+](=O)[O-])c(C(C)(C)C)nn1C	7	7	23	-10	12*	13	2	3
Cc1ccc(-c2nnn(CC(=O)N3CCCCC3)n2)c(-n2cnnn2)c1	12*	16	-5	-4	8	0	-3	1
O=C(C[C@H]1CC[C@H]2[C@@H](COC[C@@H](O)CN2C(=O)c2cnccn2)O1)NCc1ccc(Oc2ccccc2)cc1	11*	0	.	.	2	.	-6	0
O=C(CCN1CCOCC1)Nc1ccc(Cl)cc1	0	-3	28	-1	0	-5	.	.
Cc1ccc(-c2nc3cc(NC(=O)C(C)C)ccc3o2)cc1	-72	1	-10	-4	-56	2	.	.
COc1ccc2ccccc2c1C1CC(=O)N2CN(C)CSC2=C1C#N (stereo not drawn)	4	-26	20	-24	11*	-33	-8	-9
COC(=O)[C@H](C(C)C)N(CCCc1cn(Cc2ccc(C)cc2)nn1)S(=O)(=O)c1ccccc1Br	3	-16	.	.	0	.	.	.
O=S(=O)(NCc1ccccc1)c1ccccc1Br	3	-5	2	1	-1	7	.	.
COC[C@@H]1CCCN1c1cccc2c1S(=O)(=O)N(C1CC1)CC[C@@H](C)O2	-32	10	.	.	-25	.	.	.
Cc1ccc(S(=O)(=O)N2[C@@H](c3ccc(Cl)cc3)C(C(=O)O)=CC[C@H]2c2ccc(Cl)cc2)cc1	-7	-40	8	1	9.8*	3	-4	-4
Cc1ccc(OC(C)C(=O)N(Cc2cccs2)C2CCS(=O)(=O)C2)cc1C (stereo not drawn)	-2	-8	-8	13	9.8*	6	0	2
CCOCCCNC(=O)C(c1ccc(C)cc1)N(Cc1ccc2c(c1)OCO2)C(=O)CNC(C)=O (stereo not drawn)	0	-6	4	9	13*	2	-26	-12
Cc1ccccc1NC(=O)CNc1ccc(Cl)c(C(F)(F)F)c1	16*	-12	4	4	13*	4	3	7
CCN(CC)S(=O)(=O)c1ccc(N2CCOCC2)c(NS(=O)(=O)c2cc(C(C)(C)C)ccc2C)c1	6	-30	-1	-7	12*	-6	-2	-26
COc1cc(CNc2ccc(N3CCCC3)cc2)cc(Cl)c1OC	-77	2	46	-5	-52	-18	.	.
O=C(c1ccc(S(=O)(=O)Nc2ccc(F)cc2)cc1)N1CCN(C(=O)c2ccco2)CC1	6	-2	-1	-2	6	3	.	.
COc1cccc(/C=C2\CC3(OC(=O)C4CCCCC4)CCCN2C3)c1 (stereo not drawn)	-6	1	.	.	-9	.	.	.
Cc1ccc(-c2cc(C(=O)Nc3c(C)n(C)n(-c4ccccc4)c3=O)c3ccccc3n2)cc1	4	15	36	7	1	7	.	.
CCC/C(=C1/c2ccccc2C(=O)N1c1ccccc1)c1ccc(C=O)o1	-58	5	.	.	-43	.	.	.

High-throughput results: PubChem BioAssay, several laboratories
